# Changes are numbered by the printed parent chain. Activity calls are given as the source filed them. The calls are words filed in the database; no cut-off is given here.
# Columns and labels:
# [1] = target: T1, Monoglyceride lipase (Homo sapiens) (UniProt Q99685); test: Inhibition of MAGL at 10^-8.5 M after 30 mins by liquid scintillation counter
# T1 sequence (whole entry): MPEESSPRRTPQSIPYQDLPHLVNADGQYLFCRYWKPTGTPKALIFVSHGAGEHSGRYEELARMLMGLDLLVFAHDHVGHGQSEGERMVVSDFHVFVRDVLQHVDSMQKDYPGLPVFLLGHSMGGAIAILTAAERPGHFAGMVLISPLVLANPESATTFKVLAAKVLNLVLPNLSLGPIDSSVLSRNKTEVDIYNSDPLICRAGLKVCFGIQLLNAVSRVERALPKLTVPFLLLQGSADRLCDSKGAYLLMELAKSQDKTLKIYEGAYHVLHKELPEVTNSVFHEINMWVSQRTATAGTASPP
# Method in brief: (§1)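 Pure MAGL (105 ng, 20 μL) incubated 30 min at room temperature with inhibitor at 10−3 to 10−6 M or DMSO, then diluted 300-fold in Tris pH 8.0; after 15 min, aliquot assayed with [3H]-2-OG by standard protocol; same nominal post-dilution concentrations also assayed directly; percent of control, one-way ANOVA with Dunnett's test.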
# [2] = target: T2, Monoglyceride lipase (Mus musculus) (UniProt O35678); test: Inhibition of MAGL in mouse B16 cells assessed as increase in 2-arachidonoylglycerol level at 10 uM after 8 hrs by isotope dilution HPLC-MS method; type: cell-based
# T2 sequence (whole entry): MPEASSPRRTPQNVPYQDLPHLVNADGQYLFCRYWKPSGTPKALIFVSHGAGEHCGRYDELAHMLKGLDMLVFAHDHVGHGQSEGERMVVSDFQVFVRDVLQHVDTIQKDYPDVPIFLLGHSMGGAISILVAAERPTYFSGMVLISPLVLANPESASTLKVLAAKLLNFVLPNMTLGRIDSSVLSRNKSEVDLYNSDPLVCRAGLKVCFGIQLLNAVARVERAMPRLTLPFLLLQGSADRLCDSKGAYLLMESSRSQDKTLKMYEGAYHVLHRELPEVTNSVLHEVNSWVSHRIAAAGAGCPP
# Method in brief: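 Murine B16 melanoma cells (MEMα, 10% FBS, 37 °C, 5% CO2), 5 × 10^6 cells/condition seeded 12 h, then exposed 8 h to 10 μM inhibitor or 0.1% DMSO in 1% FBS medium; cells plus medium extracted with chloroform–methanol with d5-2-AG, silica SPE cleanup, 2-AG quantified by APCI-positive HPLC–MS isotope dilution, normalized to vehicle.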
# [3] = system: T3, Monoglyceride lipase (Homo sapiens), Q99685 [C242A]; test: Inhibition of human MAGL C242A mutant expressed in Escherichia coli
# T3 sequence (whole entry): T1 sequence (whole entry) with C242A
# Method in brief: (§2)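 Homogenates of E. coli expressing wild-type or C201A, C208A, C242A or C208A/C242A mutant MAGL used as enzyme source in the [3H]-2-OG hydrolysis assay; n = 3 in duplicate.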
# Monoglyceride lipase = target: T4, Monoglyceride lipase (Homo sapiens, UniProt Q99685); test: Inhibition of human recombinant MAGL using [3H]-2-OG as substrate after 10 mins by liquid scintillation counter
# T4 sequence (Q99685 whole entry): T1 sequence (whole entry)
# Method in brief: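 Purified recombinant hMAGL (5 ng; Tris pH 8.0, 50 mM, 0.1% BSA) with inhibitor in DMSO and [3H]-2-OG (10 μM), 10 min at 37 °C; stopped with ice-cold methanol–chloroform, aqueous-phase radioactivity by liquid scintillation, no-enzyme blanks subtracted; pIC50 from dose–response, mean ± SEM of three experiments in duplicate.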
# Homo sapiens = species on record: Homo sapiens; test: Selectivity ratio of IC50 for human recombinant FAAH to IC50 for human recombinant MAGL
# [4] = system: T5, Monoglyceride lipase (Homo sapiens), Q99685 [C201A]; test: Inhibition of human MAGL C201A mutant expressed in Escherichia coli; method in brief: as §2
# T5 sequence (whole entry): T1 sequence (whole entry) with C201A
# [5] = system: T6, Monoglyceride lipase (Homo sapiens), Q99685 [C208A,C242A]; test: Inhibition of human MAGL C208A/C242A mutant expressed in Escherichia coli; method in brief: as §2
# T6 sequence (whole entry): T1 sequence (whole entry) with C208A, C242A
# [6] = system: T6, Monoglyceride lipase (Homo sapiens), Q99685 [C208A,C242A]; test: Inhibition of human MAGL C208A/C242A mutant expressed in Escherichia coli in presence of DTT
# [7] = target: T1, Monoglyceride lipase (Homo sapiens); test: Irreversible inhibition of MAGL at 10^-8.5 M measured after 300 times dilution; method in brief: as §1
smiles,measurement,setting,value
CC(C)(C)c1ccc(CN2CCN(C(=S)Sc3ccc([N+](=O)[O-])cc3[N+](=O)[O-])CC2)cc1,inhibition,[1],inactive
same,inhibition,[2],Active
same,inhibition,[3],inactive
same,IC50,Monoglyceride lipase,155 nM
same,Ratio IC50,Homo sapiens,11
same,inhibition,[4],Active
same,inhibition,[5],inactive
same,inhibition,[6],Active
same,inhibition,[7],Active

# Reference: ChEMBL document CHEMBL2157991, “Synthesis and pharmacological evaluation of 2,4-dinitroaryldithiocarbamate derivatives as novel monoacylglycerol lipase inhibitors” (J Med Chem, 2012)
